Reference: ChEMBL document CHEMBL1138390, “Synthesis and biological evaluation of novel T-type calcium channel blockers” (Bioorg Med Chem Lett, 2007)

Legend:
[1] = organism: Homo sapiens; test: Selectivity index, ratio of T-type calcium channel Cav3.1 to N-type calcium channel at 10 uM
[2] = target: T1, Voltage-dependent T-type calcium channel subunit alpha-1G (Homo sapiens, UniProt O43497); test: Inhibition of T-type calcium channel Cav3.1 expressed in HEK293 cells co-expressing alpha1G subunit at 10 uM by whole-cell patch clamp method; assay type: cell-based
Summary of the method: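 α1G T-type channel expressed in HEK293 cells, whole-cell patch clamp. Percent inhibition of α1G currents at a single test concentration, given as mean ± SE from n ≥ 4 repeats. IC50 is the molar concentration giving 50% current inhibition, obtained by fitting raw data to dose–response curves.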

[3] = target: Voltage-dependent N-type calcium channel subunit alpha-1B (Homo sapiens) (UniProt Q00975); test: Inhibition of N-type calcium channel expressed in HEK293 cells co-expressing Alpha-1B subunit at 10 uM; assay type: cell-based
Summary of the method: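 N-type α1B channel expressed in HEK293 cells. Percent current inhibition at a single test concentration, reported as mean ± SE from n ≥ 4 repeated measurements. Inhibition below 1% was recorded as no blocking.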

[4] = target: Voltage-dependent T-type calcium channel subunit alpha-1H (Homo sapiens) (UniProt O95180); test: Inhibition of T-type calcium channel Cav3.2 expressed in Xenopus oocytes coexpressing alpha-1H subunit at 100 uM by two-electrode voltage clamp method
[5] = target: T1, Voltage-dependent T-type calcium channel subunit alpha-1G; test: Inhibition of T-type calcium channel Cav3.1 expressed in HEK293 cells co-expressing alpha1G subunit by whole-cell patch clamp method; assay type: cell-based

Voltage-dependent T-type calcium channel subunit alpha-1H (Homo sapiens), sequence (O95180 whole entry): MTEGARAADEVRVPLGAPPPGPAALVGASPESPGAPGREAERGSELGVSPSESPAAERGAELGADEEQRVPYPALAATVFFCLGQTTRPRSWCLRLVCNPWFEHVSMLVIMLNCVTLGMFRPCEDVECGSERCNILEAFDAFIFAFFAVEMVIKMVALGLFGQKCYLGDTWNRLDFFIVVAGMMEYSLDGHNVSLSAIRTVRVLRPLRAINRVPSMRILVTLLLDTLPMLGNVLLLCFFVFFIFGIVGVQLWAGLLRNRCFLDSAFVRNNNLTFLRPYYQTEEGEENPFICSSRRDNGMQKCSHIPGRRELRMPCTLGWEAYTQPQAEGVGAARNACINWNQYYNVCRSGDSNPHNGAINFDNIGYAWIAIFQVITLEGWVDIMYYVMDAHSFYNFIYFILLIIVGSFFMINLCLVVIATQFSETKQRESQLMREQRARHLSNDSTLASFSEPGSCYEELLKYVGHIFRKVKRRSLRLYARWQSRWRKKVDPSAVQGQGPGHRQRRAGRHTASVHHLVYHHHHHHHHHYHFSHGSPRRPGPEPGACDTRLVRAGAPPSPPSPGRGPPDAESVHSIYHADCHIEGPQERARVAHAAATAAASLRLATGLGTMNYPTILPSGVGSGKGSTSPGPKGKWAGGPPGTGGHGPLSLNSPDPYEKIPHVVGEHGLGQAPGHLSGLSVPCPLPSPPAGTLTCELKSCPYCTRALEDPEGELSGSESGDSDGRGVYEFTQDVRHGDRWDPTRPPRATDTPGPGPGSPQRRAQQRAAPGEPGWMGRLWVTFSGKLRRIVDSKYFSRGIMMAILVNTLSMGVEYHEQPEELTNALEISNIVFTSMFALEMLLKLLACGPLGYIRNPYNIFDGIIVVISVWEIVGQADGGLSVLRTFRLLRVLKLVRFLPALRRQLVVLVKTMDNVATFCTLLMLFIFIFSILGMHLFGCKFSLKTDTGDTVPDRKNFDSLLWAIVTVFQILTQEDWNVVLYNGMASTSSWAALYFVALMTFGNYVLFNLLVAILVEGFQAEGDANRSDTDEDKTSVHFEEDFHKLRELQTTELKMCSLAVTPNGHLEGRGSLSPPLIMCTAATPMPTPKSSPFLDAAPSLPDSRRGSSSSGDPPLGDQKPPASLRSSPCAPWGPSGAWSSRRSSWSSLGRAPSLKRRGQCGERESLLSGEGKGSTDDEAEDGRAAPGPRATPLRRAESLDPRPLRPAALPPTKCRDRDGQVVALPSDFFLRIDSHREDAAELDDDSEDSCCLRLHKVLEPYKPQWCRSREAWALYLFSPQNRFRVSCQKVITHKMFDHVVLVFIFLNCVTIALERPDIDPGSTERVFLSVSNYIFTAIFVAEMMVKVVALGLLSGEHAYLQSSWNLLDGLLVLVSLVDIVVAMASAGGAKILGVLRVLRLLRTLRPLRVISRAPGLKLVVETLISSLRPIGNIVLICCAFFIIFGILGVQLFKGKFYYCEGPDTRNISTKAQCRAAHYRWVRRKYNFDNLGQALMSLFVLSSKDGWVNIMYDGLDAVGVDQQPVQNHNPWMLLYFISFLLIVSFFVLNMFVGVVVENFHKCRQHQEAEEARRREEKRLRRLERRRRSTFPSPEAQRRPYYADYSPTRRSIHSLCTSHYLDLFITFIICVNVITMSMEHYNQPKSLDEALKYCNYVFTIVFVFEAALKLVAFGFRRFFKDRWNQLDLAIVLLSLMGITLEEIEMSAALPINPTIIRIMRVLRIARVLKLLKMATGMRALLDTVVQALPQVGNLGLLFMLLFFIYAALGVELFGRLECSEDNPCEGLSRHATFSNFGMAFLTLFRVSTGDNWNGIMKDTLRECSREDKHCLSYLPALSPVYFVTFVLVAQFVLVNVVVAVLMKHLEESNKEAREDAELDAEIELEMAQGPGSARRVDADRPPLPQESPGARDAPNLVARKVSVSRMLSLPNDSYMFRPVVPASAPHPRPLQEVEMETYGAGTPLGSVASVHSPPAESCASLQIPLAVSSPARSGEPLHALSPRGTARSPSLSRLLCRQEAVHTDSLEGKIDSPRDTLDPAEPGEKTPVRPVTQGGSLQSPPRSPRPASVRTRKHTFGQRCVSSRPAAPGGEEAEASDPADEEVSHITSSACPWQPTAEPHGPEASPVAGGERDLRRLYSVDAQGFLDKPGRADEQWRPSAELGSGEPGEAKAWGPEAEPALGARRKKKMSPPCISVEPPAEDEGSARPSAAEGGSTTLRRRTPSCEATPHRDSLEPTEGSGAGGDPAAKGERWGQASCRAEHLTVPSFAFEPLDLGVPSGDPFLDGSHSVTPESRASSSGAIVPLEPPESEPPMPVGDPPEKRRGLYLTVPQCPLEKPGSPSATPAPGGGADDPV
Voltage-dependent N-type calcium channel subunit alpha-1B (Homo sapiens), sequence (Q00975 whole entry, looked up): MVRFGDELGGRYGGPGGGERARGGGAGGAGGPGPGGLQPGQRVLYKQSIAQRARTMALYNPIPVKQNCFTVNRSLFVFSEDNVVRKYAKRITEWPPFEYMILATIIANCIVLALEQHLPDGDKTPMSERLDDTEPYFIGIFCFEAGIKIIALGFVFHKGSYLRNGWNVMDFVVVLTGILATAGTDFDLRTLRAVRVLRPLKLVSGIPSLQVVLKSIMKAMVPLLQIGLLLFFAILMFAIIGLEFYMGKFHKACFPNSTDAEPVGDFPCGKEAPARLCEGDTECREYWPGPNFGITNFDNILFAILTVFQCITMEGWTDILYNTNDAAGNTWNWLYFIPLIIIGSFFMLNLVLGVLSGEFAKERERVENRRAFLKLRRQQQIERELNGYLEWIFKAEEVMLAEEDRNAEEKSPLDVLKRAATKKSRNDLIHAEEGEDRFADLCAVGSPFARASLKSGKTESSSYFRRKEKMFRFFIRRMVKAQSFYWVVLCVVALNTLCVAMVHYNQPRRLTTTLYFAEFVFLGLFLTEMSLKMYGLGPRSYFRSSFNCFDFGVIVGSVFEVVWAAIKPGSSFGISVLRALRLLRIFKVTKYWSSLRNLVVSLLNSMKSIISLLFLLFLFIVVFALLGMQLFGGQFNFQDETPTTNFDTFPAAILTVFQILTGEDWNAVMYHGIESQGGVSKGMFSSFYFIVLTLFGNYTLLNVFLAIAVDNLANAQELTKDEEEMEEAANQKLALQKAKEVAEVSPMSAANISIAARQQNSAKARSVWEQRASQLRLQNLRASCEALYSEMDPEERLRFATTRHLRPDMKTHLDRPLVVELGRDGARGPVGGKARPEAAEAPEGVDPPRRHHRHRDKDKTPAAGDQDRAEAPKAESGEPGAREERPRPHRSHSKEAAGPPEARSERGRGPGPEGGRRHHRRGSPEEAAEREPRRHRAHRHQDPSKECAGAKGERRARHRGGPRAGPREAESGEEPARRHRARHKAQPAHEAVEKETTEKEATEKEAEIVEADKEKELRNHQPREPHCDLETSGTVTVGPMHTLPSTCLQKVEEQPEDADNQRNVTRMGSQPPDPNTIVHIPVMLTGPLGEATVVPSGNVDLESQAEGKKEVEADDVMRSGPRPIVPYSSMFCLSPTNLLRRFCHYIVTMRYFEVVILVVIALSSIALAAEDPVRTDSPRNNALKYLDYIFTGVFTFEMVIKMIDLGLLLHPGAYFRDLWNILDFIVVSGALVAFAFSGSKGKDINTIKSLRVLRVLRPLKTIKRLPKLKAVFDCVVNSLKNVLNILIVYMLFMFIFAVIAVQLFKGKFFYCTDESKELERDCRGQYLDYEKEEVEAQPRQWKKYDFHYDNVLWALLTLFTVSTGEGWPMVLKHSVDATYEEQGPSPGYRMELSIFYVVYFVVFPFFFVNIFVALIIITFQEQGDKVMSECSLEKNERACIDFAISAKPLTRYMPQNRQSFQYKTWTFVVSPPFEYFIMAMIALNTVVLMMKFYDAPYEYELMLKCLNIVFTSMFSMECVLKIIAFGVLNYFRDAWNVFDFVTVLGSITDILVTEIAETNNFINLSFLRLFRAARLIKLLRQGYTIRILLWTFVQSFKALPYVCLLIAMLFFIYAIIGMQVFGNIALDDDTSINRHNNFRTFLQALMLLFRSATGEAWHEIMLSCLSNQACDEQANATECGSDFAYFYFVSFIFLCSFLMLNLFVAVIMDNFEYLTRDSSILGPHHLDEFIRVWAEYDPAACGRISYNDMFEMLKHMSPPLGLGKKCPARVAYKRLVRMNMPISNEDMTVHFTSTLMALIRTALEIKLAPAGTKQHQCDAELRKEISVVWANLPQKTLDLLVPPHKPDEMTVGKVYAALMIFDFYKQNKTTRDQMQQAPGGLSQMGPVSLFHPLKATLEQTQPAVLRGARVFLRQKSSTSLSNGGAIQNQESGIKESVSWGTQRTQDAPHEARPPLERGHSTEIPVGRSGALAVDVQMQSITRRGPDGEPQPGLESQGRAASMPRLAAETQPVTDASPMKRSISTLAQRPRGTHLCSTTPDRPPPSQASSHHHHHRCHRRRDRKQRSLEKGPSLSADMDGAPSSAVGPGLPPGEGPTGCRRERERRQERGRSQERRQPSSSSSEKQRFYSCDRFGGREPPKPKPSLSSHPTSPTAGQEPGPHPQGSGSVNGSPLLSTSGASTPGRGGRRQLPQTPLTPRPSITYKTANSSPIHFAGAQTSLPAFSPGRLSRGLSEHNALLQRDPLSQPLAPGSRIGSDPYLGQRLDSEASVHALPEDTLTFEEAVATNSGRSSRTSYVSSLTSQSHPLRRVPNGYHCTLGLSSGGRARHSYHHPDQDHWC

NCCCCCNC1=Nc2ccccc2C(CC(=O)NCc2ccccc2)N1c1ccc(-c2ccccc2)cc1 (stereo unspecified)
Ratio [1]: 10.1

COC(=O)CC1c2ccccc2N=C(N(C)CCCCCN2CCCC2)N1c1ccc(-c2ccccc2)cc1 (stereo unspecified)
inhibition [2]: 94.9% | inhibition [3]: 36.5% | inhibition [4]: 88% | Ratio [1]: 2.6 | IC50 [5]: 0.34 µM

CN(CCCCCN1CCCC1)C1=Nc2ccccc2C(CC(=O)NCc2ccccc2)N1c1ccccc1 (stereo unspecified)
inhibition [2]: 68.1% | inhibition [3]: 46.3% | inhibition [4]: 82.7% | Ratio [1]: 1.5 | IC50 [5]: 4.2 µM

COC(=O)CC1c2ccccc2N=C(N(C)CCCCCN2CCCC2)N1c1ccccc1 (stereo unspecified)
inhibition [2]: 59.5% | inhibition [3]: 10.7% | inhibition [4]: 47.7% | Ratio [1]: 5.6 | IC50 [5]: 5.84 µM

CN(CCCCCN1CCCC1)C1=Nc2ccccc2C(CC(=O)NCc2ccccc2)N1c1ccc(-c2ccccc2)cc1 (stereo unspecified)
inhibition [2]: 88.1% | inhibition [3]: 11.7% | inhibition [4]: 95.5% | Ratio [1]: 7.5

COC(=O)CC1c2ccccc2N=C(NCCCCCN)N1c1ccc(-c2ccccc2)cc1 (stereo unspecified)
Ratio [1]: > 100
